Measured values: ChEMBL document CHEMBL2396525, “Synthesis and anti-HCMV activity of 1-[ω-(phenoxy)alkyl]uracil derivatives and analogues thereof” (Bioorg Med Chem, 2013)
Calls of active or inactive are those of the source. The calls are words filed in the database; no cut-off is given here.

How the values were obtained:
Human alphaherpesvirus 3 [1] = test: Antiviral activity against Varicella-zoster virus YS; format: functional, organism-based
Method in brief: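 VZV was assayed by plaque formation. Confluent cell cultures received 10 or 100 PFU with varying compound concentrations, and plaques were recorded once complete in untreated infected controls. EC50 is the concentration that reduces plaque formation by 50%.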

[2] = tested on: Human immunodeficiency virus 1; test: Antiviral activity against HIV1 3B infected in human CEM cells assessed as inhibition of virus-induced giant cell formation after 4 to 5 days; format: functional, organism-based; conditions: Human immunodeficiency virus 1, 3B, CCRF-CEM
Method in brief: (§1)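 CEM cells at about 3 × 10^5 cells/mL were infected with 100 CCID50 of HIV per mL, with compound dilutions present. They were incubated 4–5 days at 37 °C in humidified CO2, and syncytia were scored microscopically. EC50 is the concentration that inhibits giant cell formation by 50%.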

[3] = Cytotoxicity against HEL assessed as minimum cytotoxic concentration required to cause microscopically detectable alteration in cell morphology; format: cell-based; conditions: human, HEL cells
Sindbis virus = test: Antiviral activity against Sindbis virus; format: functional, organism-based
Method in brief: (§2)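 Confluent HEL, Vero, HeLa or MDCK cell cultures were inoculated with 100 CCID50 of virus alongside varying compound concentrations. Cytopathicity was scored when it reached completion in untreated virus controls. EC50 is the concentration that reduces virus-induced cytopathogenicity by 50%.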

[4] = tested on: Respiratory syncytial virus; test: Antiviral activity against Respiratory syncytial virus Long; format: functional, organism-based; method in brief: as §2
Human betaherpesvirus 5 [5] = test: Antiviral actiivty against Human herpesvirus 5 AD169 infected in HEL assessed as reduction of virus-induced plaque formation; format: functional, organism-based; conditions: Human betaherpesvirus 5, AD169
Method in brief: (§3)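 HCMV strains AD-169 and Davis were tested on confluent human embryonic lung fibroblast monolayers infected with 100 PFU in the presence of serial compound concentrations. Plaques were counted once formation was complete in untreated infected controls. EC50 is the concentration that cuts plaque formation by 50%.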

Feline coronavirus = test: Antiviral activity against Feline coronavirus; format: functional, organism-based
[6] = tested on: Human immunodeficiency virus 2; test: Antiviral activity against HIV2 ROD infected in human CEM cells assessed as inhibition of virus-induced giant cell formation after 4 to 5 days; format: functional, organism-based; conditions: ISOLATE ROD, CCRF-CEM; method in brief: as §1
Coxsackievirus B4 = test: Antiviral activity against Coxsackie B4 virus; format: functional, organism-based; method in brief: as §2
Influenza A virus [7] = test: Antiviral activity against Influenza virus A virus H3N2; format: functional, organism-based
Method in brief: (§4)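 The assay was a cell-based cytopathicity inhibition test on confluent monolayers with serial compound dilutions. EC50 was the concentration that reduced virus-induced cytopathicity by 50%.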

Human alphaherpesvirus 1 [8] = test: Antiviral activity against thymidine kinase deficient acyclovir-resistant Herpes simplex virus type 1 KOS; format: functional, organism-based
Human alphaherpesvirus 2 [9] = test: Antiviral activity against Herpes simplex virus type 2 G; format: functional, organism-based; conditions: strain G; method in brief: as §2
Human respirovirus 3 = test: Antiviral activity against Parainfluenza virus 3; format: functional, organism-based; method in brief: as §2
Influenza B virus = test: Antiviral activity against Influenza B virus; format: functional, organism-based; method in brief: as §4
Vaccinia virus = test: Antiviral activity against Vaccinia virus Lederle; format: functional, organism-based; conditions: Orthopoxvirus vaccinia
HEL = test: Cytotoxicity against HEL; format: cell-based; conditions: human
[10] = tested on: Vesicular stomatitis virus; test: Antiviral activity against Vesicular stomatitis virus; format: functional, organism-based
Human alphaherpesvirus 3 [11] = test: Antiviral activity against Varicella-zoster virus OKA; format: functional; conditions: strain Oka vaccine
Method in brief: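 Confluent cell monolayers were infected with 10 or 100 PFU of VZV in the presence of serial compound dilutions. Plaque formation was recorded once untreated infected controls reached completion. EC50 was the concentration that reduced plaque formation by 50%.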

Human betaherpesvirus 5 [12] = test: Antiviral actiivty against Human herpesvirus 5 Davis infected in HEL assessed as reduction of virus-induced plaque formation; format: functional, organism-based; conditions: Human betaherpesvirus 5, Davis; method in brief: as §3
Influenza A virus [13] = test: Antiviral activity against Influenza virus A virus H1N1; format: functional, organism-based; method in brief: as §4
Human alphaherpesvirus 2 [14] = test: Antiviral activity against Herpes simplex virus type 2 Lyons; format: functional, organism-based; method in brief: as §2
[15] = tested on: Mammalian orthoreovirus 1; test: Antiviral activity against Reovirus-1; format: functional, organism-based; method in brief: as §2
Punta Toro virus = test: Antiviral activity against Punta Toro virus; format: functional, organism-based; method in brief: as §2
[16] = Cytotoxicity against human CEM cells; format: cell-based; conditions: CCRF-CEM (CEM) cells
Human alphaherpesvirus 1 [17] = test: Antiviral activity against Herpes simplex virus type 1 KOS; format: functional, organism-based; method in brief: as §2

Cc1cc(C)cc(OCCCCCn2ccc(=O)[nH]c2=O)c1
Activity (Human alphaherpesvirus 3 [1]): inactive | EC50 [2]: 24 µM | MCC [3]: > 100 µM | Activity (Sindbis virus): inactive | Activity [4]: inactive | EC50 (Human betaherpesvirus 5 [5]): > 100 µM | Activity (Feline coronavirus): inactive | Activity [6]: inactive | Activity (Coxsackievirus B4): inactive | Activity (Influenza A virus [7]): inactive | Activity (Human alphaherpesvirus 1 [8]): inactive | Activity (Human alphaherpesvirus 2 [9]): inactive | Activity (Human respirovirus 3): inactive | Activity (Influenza B virus): inactive | Activity (Vaccinia virus): inactive | CC50 (HEL): > 100 µM | Activity [10]: inactive | Activity (Human alphaherpesvirus 3 [11]): inactive | EC50 (Human betaherpesvirus 5 [12]): > 100 µM | Activity (Influenza A virus [13]): inactive | Activity (Human alphaherpesvirus 2 [14]): inactive | Activity [15]: inactive | Activity (Punta Toro virus): inactive | CC50 [16]: 154 µM | Activity (Human alphaherpesvirus 1 [17]): inactive
